A short description of data set [1]: Positive allosteric modulation of muscarinic M2/M3 receptor in Hartley guinea pig ileum assessed as increase in donepezil-induced stimulation of contraction. Format: tissue-based. To be noted: Cavia porcellus. Summed up: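 PAM mode used guinea pig ileum in a tissue bath. Contraction concentration–response curves were run in the presence of an EC20 of donepezil, with or without atropine.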

Data set [2] is described as follows: Unbound plasma concentration in scopolamine-induced Wistar rat model at 0.1 mg/kg, po measured after 1 hr. Format: ADME, organism-based. To be noted: in vivo.
The nature of data set [3]: Toxicity in dog assessed as induction of watery feces at 5 mg/kg, po using spray-dried dispersion formulation. Conditions: in vivo. Format: organism-based, Canis lupus familiaris.
In another data set the test system is Rattus norvegicus. Kind of data set: Reversal of amphetamine-induced prepulse inhibition in Sprague-Dawley rat at 1 mg/kg, sc administered 30 min before testing followed by administration of amphetamine 15 mins prior to testing. Format: functional, organism-based. An outline of the steps:
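In rats with amphetamine-disrupted prepulse inhibition, the compound was dosed sc as a suspension in 0.5% methylcellulose in water. Startle reflex and PPI alone were also assessed, and the analysis used the collapsed data set. Plasma and brain levels were taken from randomly chosen animals (N=2/dose) at the end of the study (1.67 h).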

Data set [4] can be described thus: Ratio of AUC in rat brain to fAUC in rat plasma. Format: ADME, cell-free. Conditions: in vivo.
The nature of data set [5]: Partial agonist activity at muscarinic M2/M3 receptor in Hartley guinea pig ileum assessed as stimulation of contraction in presence of mAChR antagonist atropine. Format: tissue-based, Cavia porcellus. An outline of the steps:
(§1)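 Agonist mode used a guinea pig ileum tissue bath with the compound applied alone. Concentration–response curves were run with or without the non-selective muscarinic antagonist atropine. Contraction was expressed relative to the maximal carbachol response.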

The target in data set [6] is T1, Muscarinic acetylcholine receptor M1 (Homo sapiens) (UniProt P11229).
T1 sequence (whole entry): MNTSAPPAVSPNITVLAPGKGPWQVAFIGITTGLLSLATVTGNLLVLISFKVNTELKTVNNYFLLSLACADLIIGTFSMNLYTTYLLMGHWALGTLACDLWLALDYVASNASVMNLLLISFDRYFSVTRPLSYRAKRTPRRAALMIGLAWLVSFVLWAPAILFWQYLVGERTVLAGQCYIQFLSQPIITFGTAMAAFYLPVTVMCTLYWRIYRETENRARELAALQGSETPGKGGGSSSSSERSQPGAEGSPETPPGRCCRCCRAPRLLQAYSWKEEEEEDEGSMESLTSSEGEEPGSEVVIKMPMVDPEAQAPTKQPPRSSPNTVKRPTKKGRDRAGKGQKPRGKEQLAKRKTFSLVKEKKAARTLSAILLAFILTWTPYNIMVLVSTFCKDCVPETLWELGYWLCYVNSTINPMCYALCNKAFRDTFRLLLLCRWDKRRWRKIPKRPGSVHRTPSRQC
Kind of data set: Binding affinity to human muscarinic M1 receptor stably expressed in CHO cells assessed as increase in intracellular calcium level measured after 10 mins by Fluo-8AM dye based FLIPR TETRA method. Format: cell-based. Conditions: filed as positive allosteric modulator. A general note: Calcium flux is commonly read through the fluorescence of an indicator in the cells.

Data set [7] is described as follows: Unbound brain concentration in CD-1 mouse at 3.2 mg/kg, sc measured after 2 hrs by LC-MS/MS analysis. Format: ADME, organism-based. Conditions: in vivo.
For data set [8], the target named is T1, Muscarinic acetylcholine receptor M1 (Homo sapiens). Kind of data set: Positive allosteric modulation of human muscarinic M1 receptor expressed in CHO cells assessed as increase in ACh-induced displacement of [3H]-NMS from M1 receptor at 10 uM by scintillation counting method relative to Ach alone. To be noted: filed as positive allosteric modulator. Format: cell-based.

Data set [9] in a line: fCmax in dog at 1 mg/kg, po measured after 4 hrs using spray-dried dispersion formulation. Format: ADME, organism-based, Canis lupus familiaris. To be noted: in vivo. An outline of the steps:
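Dogs from the crossover cardiovascular telemetry study (N=4), dosed orally at 0.3, 1 and 3 mg/kg; unbound Cmax extrapolated from 4 h post-dose in-life plasma samples.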

A short description of data set [10]: Unbound brain concentration in […] in Sprague-Dawley rat model at 0.32 mg/kg, sc measured after 1.67 hrs. Format: ADME, organism-based. To be noted: in vivo. An outline of the steps: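 Randomly selected animals (N=2/dose) at the end of the rat PPI study, T = 1.67 h. Dosed subcutaneously as a suspension in 0.5% methylcellulose in water. Plasma and brain concentrations were averaged.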

Data set [11] addresses T2, Muscarinic acetylcholine receptor M1 (Rattus norvegicus) (UniProt P08482).
T2 sequence (whole entry): T1 sequence (whole entry) with A5V, T254S, P309S, R320K, A337G, I413V
As to the kind of experiment: Positive allosteric modulation of muscarinic M1 receptor in Sprague-Dawley rat hippocampal slice assessed as increase in carbachol-induced CA1 spiked rates by electrophysiological analysis. To be noted: filed as positive allosteric modulator.

A short description of data set [12]: Unbound brain concentration in scopolamine-induced Wistar rat model at 0.1 mg/kg, po measured after 1 hr. Format: ADME, organism-based. To be noted: in vivo.
Data set [13] is described as follows: Fraction unbound in Wistar Han rat plasma. Format: ADME.
Data set [14] in a line: Unbound plasma concentration in amphetamine-induced C57BL/6J mouse model of hyperlocomotion at 3.2 mg/kg, sc measured after 1 hr. Format: ADME, organism-based. Conditions: in vivo. Summed up: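 Satellite PK animals from the mouse aLMA study, N=2/dose. Dosed subcutaneously with a solution in 5/15/80 DMSO/Solutol/water. Plasma and brain were sampled at T = 1 h.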
The nature of data set [15]: Ratio of fAUC in C57BL/6 mouse brain to plasma. Conditions: brain and plasma, read-out: Ratio AUC. Format: ADME, cell-free.
The nature of data set [16]: fAUC (0 to 24 hrs) in rat at 10 mg/kg, po administered for 14 days. Format: ADME, organism-based. To be noted: in vivo, 336 h, time 14 day. Summed up:
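2-week repeat oral dosing in rats, 0.5% methylcellulose formulation; N=4/sex/dose; doses 3, 10, 30 (males)/15 (females) mg/kg; unbound exposures reported per dose and sex.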

A short description of data set [17]: Oral bioavailability in dog at 0.5 mg/kg. Format: ADME, organism-based, Canis lupus familiaris. Conditions: in vivo.
Data set [18] can be described thus: Toxicity in dog assessed as convulsion at 45 mg/kg, po using spray-dried dispersion formulation measured after 45 mins. Format: organism-based, Canis lupus familiaris. To be noted: in vivo, 0.75 h. An outline of the steps: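 Dogs received single escalating oral doses as a spray-dried dispersion (10% drug loading with HPMCAS-M). The dispersion was suspended in 0.5 wt% methylcellulose/0.5 wt% HPMCAS in 20 mM tris buffer, pH 7.4. One dog per sex per dose was used, and clinical signs were recorded.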

Data set [19] in a line: Permeability of compound in MDCKII-LE cells. To be noted: dog, MDCK; read-out: permeability. Format: ADME, cell-based, Canis lupus familiaris.
In data set [20] the target is T3, Muscarinic acetylcholine receptor M1 (Homo sapiens, UniProt P11229).
T3 sequence (P11229 whole entry): T1 sequence (whole entry)
Kind of data set: Partial agonist activity at muscarinic M1 receptor (unknown origin) assessed as recruitment of beta-arrestin by Path Hunter assay. Format: cell-based, CHO.

The nature of data set [21]: Partial agonist activity at muscarinic M2/M3 receptor in Hartley guinea pig ileum assessed as stimulation of contraction relative to carbachol. Format: tissue-based, Cavia porcellus. An outline of the steps:
as §1

Data set [22] is described as follows: fAUC (0 to 24 hrs) in dog at 3 mg/kg, po using spray-dried dispersion formulation. Format: ADME, organism-based, Canis lupus familiaris. Conditions: in vivo.

Residue numbers refer to the chain shown, from its start. Calls of active or inactive are those of the source. The rule behind the calls is not given here.

Regarding `Cc1cnc(C(=O)N[C@H]2CCOC[C@@H]2O)cc1Cc1ccc(-c2cscn2)cc1`, the EC50 (as a rule, the concentration giving half of the maximal effect) worked out at 82 nM in data set [1] and 3900 nM in data set [20]. Also, the “Cp(f)” value in data set [2] is listed as 0.9 nM; in data set [14] it was 255 nM. Also, the Activity result in data set [3] was “Toxic”; in [5], “Not Active”; in [11] it was “Dose-dependent effect”; in [18], “Toxic”. The outcome in the data set on Rattus norvegicus was Active. Also, the “Ratio AUC” value in [4] is on record as 0.36. In addition, the Ka in [6] was determined as 2 µM. Further, the figures for the “Drug uptake(free)” value in [7], in [10] and in data set [12] were 52.8 nM, 4.3 nM and 0.31 nM, respectively. For the same compound, the fold change (FC) in data set [8] stood at 339. The fCmax in [9] is 169 nM. In data set [13], this compound had a Fu of 4.3%. In data set [15], the Kp uu amounted to 0.34. For the same compound, the values for the fAUC in data set [16] and in [22] were 5.739 µM·h and 5.242 µM·h, respectively. Further, the bioavailability (commonly the share of a dose that reaches the circulation, judged against a reference dose that is usually intravenous) in data set [17] was 43%. Also, the Papp in data set [19] amounted to 22 ×10⁻⁶ cm/s. For the same compound, the maximal response (Emax) (usually the maximal effect, on the per cent scale that the assay sets) in data set [21] worked out at 77%.

Values taken from ChEMBL document CHEMBL4715734, “Discovery of the Potent and Selective M1 PAM-Agonist N-[(3R,4S)-3-Hydroxytetrahydro-2H-pyran-4-yl]-5-methyl-4-[4-(1,3-thiazol-4-yl)benzyl]pyridine-2-carboxamide (PF-06767832): Evaluation of Efficacy and Cholinergic Side Effects” (J Med Chem, 2016).
